Assay results published in ChEMBL document CHEMBL4371041, “Synthesis and evaluation of thieno[3,2-d]pyrimidine derivatives as novel FMS inhibitors” (Bioorg Med Chem Lett, 2019).

Columns and labels:
NFS-60 = experiment: Growth inhibition of mouse NFS60 cells after 72 hrs by CellTiter96 AQueous one solution cell proliferation assay; type: functional; details: NFS-60, 72 h
[1] = Stability in human hepatocytes assessed as parent compound remaining measured after 60 mins; type: ADME, cell-based, Hepatocyte; details: read-out: Stability
[2] = Clearance in CD-1 mouse at 3 mg/kg, iv; type: ADME, organism-based; details: in vivo
[3] = AUC (0 to 7 hrs) in CD-1 mouse at 3 mg/kg, iv; type: ADME, organism-based; design: dose 3 mg/kg, time < 7 hr, route intravenous; details: in vivo
[4] = Tmax in CD-1 mouse at 10 mg/kg, po; type: ADME, organism-based; details: in vivo
[5] = Cmax in CD-1 mouse at 10 mg/kg, po; type: ADME, organism-based; design: dose 10 mg/kg, route oral; details: in vivo
[6] = AUC (0 to 7 hrs) in CD-1 mouse at 10 mg/kg, po; type: ADME, organism-based; design: time < 7 hr, dose 10 mg/kg, route oral; details: in vivo
[7] = Oral bioavailability in CD-1 mouse at 10 mg/kg; type: ADME, organism-based; details: in vivo
[8] = Half life in CD-1 mouse at 10 mg/kg, po; type: ADME, organism-based; details: in vivo
[9] = Volume of distribution in CD-1 mouse at 3 mg/kg, iv; type: ADME, organism-based; details: in vivo
[10] = Half life in CD-1 mouse at 3 mg/kg, iv; type: ADME, organism-based; details: in vivo
[11] = Cmax in CD-1 mouse at 3 mg/kg, iv; type: ADME, organism-based; design: dose 3 mg/kg, route intravenous; details: in vivo
Cytochrome P450 1A2 = Cytochrome P450 1A2 (Homo sapiens, UniProt P05177); experiment: Inhibition of CYP1A2 in human liver microsomes by LC-MS/MS analysis; type: ADME
In short: (§1)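 Reversible CYP inhibition measured in human liver microsomes; metabolite formation quantified by LC/MS/MS.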

Cytochrome P450 3A4 = Cytochrome P450 3A4 (Homo sapiens, UniProt P08684); experiment: Inhibition of CYP3A4 in human liver microsomes by LC-MS/MS analysis; type: ADME; in short: as §1
Cytochrome P450 2C19 = Cytochrome P450 2C19 (Homo sapiens, UniProt P33261); experiment: Inhibition of CYP2C19 in human liver microsomes by LC-MS/MS analysis; type: ADME; in short: as §1
Cytochrome P450 2C9 = Cytochrome P450 2C9 (Homo sapiens, UniProt P11712); experiment: Inhibition of CYP2C9 in human liver microsomes by LC-MS/MS analysis; type: ADME; in short: as §1
Cytochrome P450 2D6 = Cytochrome P450 2D6 (Homo sapiens, UniProt P10635); experiment: Inhibition of CYP2D6 in human liver microsomes by LC-MS/MS analysis; type: ADME; in short: as §1
Cytochrome P450 2D6, sequence (P10635 whole entry): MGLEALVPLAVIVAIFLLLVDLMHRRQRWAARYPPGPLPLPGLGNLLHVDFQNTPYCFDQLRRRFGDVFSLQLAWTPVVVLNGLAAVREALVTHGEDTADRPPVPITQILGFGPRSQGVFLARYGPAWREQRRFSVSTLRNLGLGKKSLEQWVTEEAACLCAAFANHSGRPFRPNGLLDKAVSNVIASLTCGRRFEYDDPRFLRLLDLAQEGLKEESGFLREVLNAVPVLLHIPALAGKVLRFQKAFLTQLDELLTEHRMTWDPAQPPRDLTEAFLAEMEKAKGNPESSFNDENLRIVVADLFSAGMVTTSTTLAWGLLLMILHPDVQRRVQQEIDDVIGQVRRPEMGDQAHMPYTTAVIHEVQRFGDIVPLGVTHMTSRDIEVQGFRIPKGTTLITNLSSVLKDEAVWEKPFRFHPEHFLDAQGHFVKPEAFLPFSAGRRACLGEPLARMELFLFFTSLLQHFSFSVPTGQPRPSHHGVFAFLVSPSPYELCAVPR

Cytochrome P450 3A4, sequence (P08684 whole entry): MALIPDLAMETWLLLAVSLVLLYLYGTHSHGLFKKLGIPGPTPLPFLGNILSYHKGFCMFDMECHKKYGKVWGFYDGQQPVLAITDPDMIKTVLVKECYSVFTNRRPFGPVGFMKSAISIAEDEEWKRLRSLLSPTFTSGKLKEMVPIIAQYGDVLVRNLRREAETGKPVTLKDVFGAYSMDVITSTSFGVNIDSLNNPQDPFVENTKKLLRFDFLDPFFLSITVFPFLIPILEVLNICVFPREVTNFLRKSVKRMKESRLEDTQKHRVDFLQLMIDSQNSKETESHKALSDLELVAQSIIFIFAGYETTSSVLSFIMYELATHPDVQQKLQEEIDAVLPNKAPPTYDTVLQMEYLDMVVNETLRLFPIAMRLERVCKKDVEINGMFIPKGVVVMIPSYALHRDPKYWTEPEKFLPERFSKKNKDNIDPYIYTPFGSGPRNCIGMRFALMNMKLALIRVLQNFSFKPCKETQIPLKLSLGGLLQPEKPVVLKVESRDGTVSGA
Cytochrome P450 2C19, sequence (P33261 whole entry): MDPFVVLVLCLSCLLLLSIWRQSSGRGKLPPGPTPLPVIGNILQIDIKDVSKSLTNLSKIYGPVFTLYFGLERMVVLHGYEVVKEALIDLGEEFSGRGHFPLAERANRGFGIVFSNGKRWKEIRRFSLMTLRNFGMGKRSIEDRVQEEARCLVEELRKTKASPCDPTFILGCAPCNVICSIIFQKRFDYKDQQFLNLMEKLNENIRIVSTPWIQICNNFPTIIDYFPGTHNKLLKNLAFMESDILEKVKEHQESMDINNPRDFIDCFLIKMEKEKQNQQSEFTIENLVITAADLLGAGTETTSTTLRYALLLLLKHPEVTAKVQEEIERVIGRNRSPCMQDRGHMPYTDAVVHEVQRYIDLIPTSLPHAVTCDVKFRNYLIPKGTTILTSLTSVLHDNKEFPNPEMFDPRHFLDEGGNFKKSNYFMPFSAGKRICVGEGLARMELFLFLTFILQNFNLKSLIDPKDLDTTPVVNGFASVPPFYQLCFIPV
Cytochrome P450 1A2, sequence (P05177 whole entry): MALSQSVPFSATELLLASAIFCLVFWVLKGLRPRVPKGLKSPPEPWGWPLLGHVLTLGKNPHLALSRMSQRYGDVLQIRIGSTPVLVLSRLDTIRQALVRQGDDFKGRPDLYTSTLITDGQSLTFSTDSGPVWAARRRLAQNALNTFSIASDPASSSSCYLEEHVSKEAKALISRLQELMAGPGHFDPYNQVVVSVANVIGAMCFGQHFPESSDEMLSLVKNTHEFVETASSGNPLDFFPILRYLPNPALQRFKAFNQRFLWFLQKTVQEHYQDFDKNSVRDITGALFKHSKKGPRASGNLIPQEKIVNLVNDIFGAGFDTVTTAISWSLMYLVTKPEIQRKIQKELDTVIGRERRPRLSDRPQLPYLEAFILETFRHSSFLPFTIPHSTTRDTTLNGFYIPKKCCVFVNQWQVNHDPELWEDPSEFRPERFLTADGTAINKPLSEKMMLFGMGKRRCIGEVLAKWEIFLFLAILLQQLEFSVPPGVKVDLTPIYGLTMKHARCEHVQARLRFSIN
Cytochrome P450 2C9, sequence (P11712 whole entry): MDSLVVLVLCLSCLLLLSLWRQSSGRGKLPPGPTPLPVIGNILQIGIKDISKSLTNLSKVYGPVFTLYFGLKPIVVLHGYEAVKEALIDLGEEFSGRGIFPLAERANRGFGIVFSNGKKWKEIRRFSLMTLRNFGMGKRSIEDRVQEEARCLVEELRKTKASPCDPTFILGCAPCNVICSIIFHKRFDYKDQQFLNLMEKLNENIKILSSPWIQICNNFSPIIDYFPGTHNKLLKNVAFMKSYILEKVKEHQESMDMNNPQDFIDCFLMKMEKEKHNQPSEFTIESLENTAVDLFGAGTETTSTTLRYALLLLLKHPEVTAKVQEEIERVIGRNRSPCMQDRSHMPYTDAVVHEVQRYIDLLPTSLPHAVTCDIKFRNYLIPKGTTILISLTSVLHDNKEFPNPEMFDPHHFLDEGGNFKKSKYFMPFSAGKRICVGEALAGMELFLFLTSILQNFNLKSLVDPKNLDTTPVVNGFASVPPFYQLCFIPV

For `Cc1cccc(Cn2nc(I)c3c(NC(=O)c4csc5c(N)ncnc45)cccc32)n1`, which GI50 (NFS-60) is on record?
Its GI50 is 30 nM.

For `Nc1ncnc2c(C(=O)Nc3cccc4c3c(Br)nn4CC3CCCCC3)csc12`, which GI50 (NFS-60) is on record?
Its GI50 is 254 nM.

For `Nc1ncnc2c(C(=O)Nc3cccc4c3c(Br)nn4Cc3ccccc3)csc12`, which GI50 (NFS-60) is on record?
The GI50 was 1000 nM.

For `COc1cccc(Cn2nc(Br)c3c(NC(=O)c4csc5c(N)ncnc45)cccc32)n1`, which GI50 (NFS-60) is on record?
Its GI50 is 34 nM.

Which results are given for `Cc1cccc(Cn2nc(Cl)c3c(NC(=O)c4csc5c(N)ncnc45)cccc32)n1`?
remaining at 1 h [1]: 66%; GI50 (NFS-60): 8 nM

Which GI50 (NFS-60) does the source give for `Nc1ncnc2c(C(=O)Nc3cccc4c3c(Br)nn4Cc3ccncc3)csc12` here?
Its GI50 is 135 nM.

With `C#CCn1nc(Br)c2c(NC(=O)c3csc4c(N)ncnc34)cccc21` as the compound, how does the GI50 (NFS-60) read?
The GI50 was greater than 10000 nM.

With `CCc1nn(Cc2cccc(C)n2)c2cccc(NC(=O)c3csc4c(N)ncnc34)c12` as the compound, how does the GI50 (NFS-60) read?
The GI50 was greater than 10000 nM.

For `COc1ccc(COc2ccc(Cc3cnc(N)nc3N)cc2OC)cc1` [GW632580X], which GI50 (NFS-60) is on record?
Its GI50 is 94 nM.

With `C=Cc1nn(Cc2cccc(C)n2)c2cccc(NC(=O)c3csc4c(N)ncnc34)c12` as the compound, how does the GI50 (NFS-60) read?
The GI50 was 4460 nM.

Which GI50 (NFS-60) does the source give for `COc1ccc(Cn2nc(Br)c3c(NC(=O)c4csc5c(N)ncnc45)cccc32)cc1` here?
Its GI50 is 2390 nM.

Which results are given for `Cc1cccc(Cn2nc(Br)c3c(NC(=O)c4csc5c(N)ncnc45)cccc32)n1`?
clearance [2]: 6.67 mL/min/kg; AUC(0-t) at 7 h [3]: 5760 ng·h/mL; Tmax [4]: 1 h; Cmax [5]: 1620 ng/mL; AUC(0-t) at 7 h [6]: 6060 ng·h/mL; bioavailability [7]: 37%; half-life [8]: 234 min; Vd [9]: 1.4 L/kg; half-life [10]: 156 min; Cmax [11]: 2400 ng/mL; GI50 (NFS-60): 27.5 to 28 nM

With `Nc1ncnc2c(C(=O)Nc3cccc4c3c(Br)nn4Cc3ccccn3)csc12` as the compound, how does the GI50 (NFS-60) read?
The GI50 was 2500 nM.

For `Nc1ncnc2c(C(=O)Nc3cccc4c3c(Br)nn4Cc3cccc(Br)n3)csc12`, which GI50 (NFS-60) is on record?
The GI50 was 243 nM.

Which GI50 (NFS-60) does the source give for `Nc1ncnc2c(C(=O)Nc3cccc4c3c(Br)nn4Cc3cccc(F)n3)csc12` here?
The GI50 was 233 nM.

For `Nc1ncnc2c(C(=O)Nc3cccc4c3c(Br)nn4Cc3cccnc3)csc12`, which IC50 (Cytochrome P450 1A2) is on record?
The IC50 was less than 250 nM.

And the IC50 (Cytochrome P450 3A4)?
The IC50 was 310 nM.

What about the IC50 (Cytochrome P450 2C19) of the same compound?
Its IC50 is 2020 nM.

And the IC50 (Cytochrome P450 2C9)?
Its IC50 is 1380 nM.

And the GI50 (NFS-60)?
Its GI50 is 77 nM.

And the IC50 (Cytochrome P450 2D6)?
The IC50 was greater than 20 µM.

Which GI50 (NFS-60) does the source give for `CCn1nc(Cn2nc(Br)c3c(NC(=O)c4csc5c(N)ncnc45)cccc32)cc1C(C)C` here?
Its GI50 is 62 nM.
